In brackets after ≈: the same amount, converted by molar mass. Where only a bound is given, the exact number is not on record here.

Assay [1] relates to Escherichia coli. Description: In vitro antibacterial activity on sensitivity of Escherichia coli N63 to gentamicin at a concentration of 50 ug/mL. Format: functional. Put shortly: (§1)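 Checkerboard broth microdilution of E. coli N63, inoculated from overnight BHI agar growth, in Mueller-Hinton broth with serial 2-fold dilutions of aminoquinoline and gentamicin. Overnight at 37 °C. Growth read as turbidity at 600 nm, corrected with uninoculated drug-containing wells for insoluble compound. Gentamicin MIC determined at each fixed aminoquinoline concentration.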

The subject of assay [2] is Escherichia coli. Briefly: In vitro antibacterial activity on sensitivity of Escherichia coli N63 to gentamicin at a concentration of 0 ug/mL. Format: functional. In short, it runs like this:
as §1

In assay [3] the test system is Escherichia coli. Description: In vitro antibacterial activity on sensitivity of Escherichia coli N63 to gentamicin at a concentration of 25 ug/mL. Format: functional. In short, it runs like this:
as §1

The subject of assay [4] is Escherichia coli. Description: Effective dose at which 100% protection occurs in mice infected with Escherichia coli. Format: functional. In short, it runs like this: (§2)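 Female NSA (CF-1) mice, 11–16 g, dosed sc with compound in pyrogen-free saline or water 24 h before ip injection of 0.5 mL E. coli N63 (~4×10^7 CFU/mL, from log-phase L broth culture). Subtherapeutic gentamicin given sc at 0.5, 4 and 24 h postinfection. Ten mice per group. Survival versus infected untreated controls. Minimum effective dose is the sc dose giving significant protection (p < 0.05). The 100%-protection dose is also reported.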

Assay [5] concerns Mus musculus. Briefly: Effect of interval between drug treatment and challenge on activity in the mouse protection assay 0 days prior to infection at 1.7 mg/Kg. Format: functional. Put shortly:
(§3)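 Female NSA (CF-1) mice, 11–16 g, given compound sc in pyrogen-free saline or water (suspensions homogenized) at 6, 3, 1 or 0 days before ip challenge with 0.5 mL E. coli N63 (~4×10^7 CFU/mL). Gentamicin sc at 0.5, 4 and 24 h postinfection. Ten mice per group. Percent protection = (dead in control − dead in treated) ÷ dead in control × 100.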

Assay [6] deals with Escherichia coli. Description: Compound was evaluated for efficacy in murine systemic Escherichia coli infection with subtherapeutic gentamycin treatment. Format: functional. The settings on record: read-out: PD50. Put shortly:
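Female NSA (CF-1) mice (11–16 g) were given test compound in pyrogen-free saline or water, or as a homogenized saline suspension, 24 h before ip challenge with 0.5 mL E. coli N63 (serotype O18) at about 4×10^7 CFU/mL. Gentamicin 0.5 mg/kg was given sc at 0.5, 4 and 24 h postinfection. Endpoint was survival, with 10 mice per group. PD50 was derived by probit analysis of pooled experiments.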

Assay [7] has as its system Escherichia coli. Description: In vitro antibacterial activity on sensitivity of Escherichia coli N63 to gentamicin at a concentration of 1.56 ug/mL. Format: functional. In short, it runs like this:
as §1

Assay [8] has as its system Escherichia coli. Briefly: In vitro antibacterial activity on sensitivity of Escherichia coli N63 to gentamicin at a concentration of 3.13 ug/mL. Format: functional. In short, it runs like this: as §1
For assay [9], the system named is Mus musculus. Briefly: Effect of interval between drug treatment and challenge on activity in the mouse protection assay 1 days prior to infection at 1.7 mg/Kg. Format: functional. Put shortly: as §3
The subject of assay [10] is Escherichia coli. Briefly: Minimum subcutaneous effective dose required to protect mice from systemic Escherichia coli. Format: functional. The conditions noted are these: sc, read-out: MED. In short, it runs like this:
as §2

In assay [11] the test system is Escherichia coli. Briefly: Compound was evaluated for efficacy in murine systemic Escherichia coli infection without subtherapeutic gentamycin treatment. Format: functional. The conditions noted are these: read-out: PD50. In short, it runs like this:
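Female NSA (CF-1) mice (11–16 g) were given test compound in pyrogen-free saline or water, or as a homogenized saline suspension, 24 h before ip challenge with 0.5 mL E. coli N63 (serotype O18) at about 4×10^7 CFU/mL. No gentamicin was given. Endpoint was survival, with 10 mice per group. PD50 was derived by probit analysis of pooled experiments.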

The subject of assay [12] is Escherichia coli. Briefly: In vitro antibacterial activity on sensitivity of Escherichia coli N63 to gentamicin at a concentration of 6.25 ug/mL.
Assay [13] relates to Mus musculus. Briefly: Effect of interval between drug treatment and challenge on activity in the mouse protection assay 6 days prior to infection at 1.7 mg/Kg. Format: functional. In short, it runs like this: as §3
Assay [14] has as its system Mus musculus. Description: Effect of interval between drug treatment and challenge on activity in the mouse protection assay 3 days prior to infection at 1.7 mg/Kg. Format: functional. Put shortly:
as §3

Assay [15] has as its system Escherichia coli. Briefly: In vitro antibacterial activity on sensitivity of Escherichia coli N63 to gentamicin at a concentration of 100 ug/mL. Format: functional. In short, it runs like this: as §1
The test system of assay [16] is Escherichia coli. Description: In vitro antibacterial activity on sensitivity of Escherichia coli N63 to gentamicin at a concentration of 12.5 ug/mL. Format: functional. Put shortly: as §1
The subject of assay [17] is Mus musculus. Briefly: Minimum subcutaneous effective dose required to protect mice from systemic Escherichia coli; ND=No dose response. Format: functional, organism-based. Put shortly:
as §2

Take `Cc1cc(Nc2ccc(OCC3CCCCC3)cc2)c2c(ccc3[nH]cnc32)n1`: the minimal inhibitory concentration (MIC) (in general, the lowest concentration found to suppress growth) with Escherichia coli [1] is 0.063 µg/mL (≈ 0.163 µM); against Escherichia coli [2], 0.5 µg/mL (≈ 1.29 µM); in the assay on Escherichia coli [3], 0.125 µg/mL (≈ 0.323 µM); against Escherichia coli [7] it was 0.25 µg/mL (≈ 0.647 µM); with Escherichia coli [8] it was 0.25 µg/mL (≈ 0.647 µM); in the assay with Escherichia coli [12], 0.25 µg/mL (≈ 0.647 µM). Besides, the MIC against Escherichia coli [15] stood at 0.063 µg/mL (≈ 0.163 µM); with Escherichia coli [16], 0.125 µg/mL (≈ 0.323 µM). In addition, the ED100 in the assay on Escherichia coli [4] worked out at 5 mg/kg. The Protection in the assay with Mus musculus [5] is reported as 0%; in the assay with Mus musculus [9], 60%; in the assay with Mus musculus [13], 0%; in the assay with Mus musculus [14] it was 40%. Besides, the ED50 in the assay with Escherichia coli [6] worked out at 0.5 mg/kg; with Escherichia coli [11], 1.5 mg/kg. For the same molecule, in the assay on Escherichia coli [10], the minimal effective dose amounted to 1 mg/kg.

Turning to `COc1cccc(Nc2cc(C)nc(C)c2C(C)=O)c1`, in the assay with Escherichia coli [10], the minimal effective dose is more than 100 mg/kg.

In the case of `COc1cccc(Nc2cc(C)nc3ccc4c[nH]nc4c23)c1`, the MIC in the assay with Escherichia coli [1], against Escherichia coli [2], in the assay with Escherichia coli [3], against Escherichia coli [7], against Escherichia coli [8] and in the assay with Escherichia coli [12] was 0.25 µg/mL (≈ 0.821 µM) throughout. Also, the MIC in the assay with Escherichia coli [16] was determined as 0.25 µg/mL (≈ 0.821 µM). In addition, the ED100 in the assay on Escherichia coli [4] was found to be 17 mg/kg. Besides, the Protection with Mus musculus [5] was 0%; in the assay with Mus musculus [9] (in the assay text read “25 mg/Kg” for “1.7 mg/Kg”) it was 100%; in the assay on Mus musculus [13] it was 88%; in the assay with Mus musculus [14], 100%. Further, the ED50 was determined as 4.2 mg/kg in the assay on Escherichia coli [6] and 9.8 mg/kg in the assay with Escherichia coli [11]. Further, the minimal effective dose with Escherichia coli [10] came to 6 mg/kg.

In the assay on Escherichia coli [4], `CCCCOc1ccc(Nc2cc(C)nc3ccc4[nH]cnc4c23)cc1` had an ED100 of 15 mg/kg. For the same molecule, the minimal effective dose in the assay with Escherichia coli [10] came to 5 mg/kg.

For the molecule `CCCCc1ccc(Nc2cc(C)nc3ccc4[nH]cnc4c23)cc1`, the ED100 in the assay on Escherichia coli [4] is 15 mg/kg. Also, the minimal effective dose with Escherichia coli [10] worked out at 5 mg/kg.

In the assay on Escherichia coli [4], `COc1cccc(Nc2cc(C)nc3ccc4[nH]cnc4c23)c1` displayed an ED100 of 50 mg/kg. Further, the minimal effective dose in the assay on Escherichia coli [10] was 6 mg/kg.

`Cc1cc(Nc2ccc(OCc3ccccc3)cc2)c2c(ccc3c[nH]nc32)n1` yielded an ED100 in the assay on Escherichia coli [4] of 6 mg/kg. Also, the minimal effective dose with Escherichia coli [10] is 2 mg/kg.

Molecule `Cc1cc(Nc2ccc(C#N)cc2)c2c(ccc3[nH]cnc32)n1` displayed an ED100 with Escherichia coli [4] of 2 mg/kg. Besides, the minimal effective dose in the assay on Escherichia coli [10] was 2 mg/kg.

Take `COc1cccc(Sc2cc(C)nc3ccc4[nH]cnc4c23)c1`: the minimal effective dose in the assay with Escherichia coli [10] is more than 50 mg/kg.

On to `O=C(Nc1ccc(OCC2CCCCC2)cc1)c1cccc2[nH]cnc12`, for which, in the assay on Escherichia coli [10], the minimal effective dose is more than 50 mg/kg.

As for `CCCCOc1ccc(Nc2cc(C)nc3ccccc23)cc1`, the minimal effective dose in the assay with Escherichia coli [10] was more than 50 mg/kg.

With `Cc1cc(Nc2ccc(OCc3ccccc3)cc2)c2ccccc2n1`, the minimal effective dose with Escherichia coli [10] is more than 50 mg/kg.

Consider `Cc1cc(Nc2ccc(OCc3ccccc3)cc2)c2c(ccc3[nH]ncc32)n1`, for which the MED entry in the assay on Mus musculus [17] was “No dose response”.

On to `COc1cccc(Nc2cc(C)nc3ccccc23)c1`, for which, in the assay on Escherichia coli [10], the minimal effective dose was more than 50 mg/kg.

As to `COc1cccc(N(C)c2cc(C)nc3ccc4[nH]cnc4c23)c1`, the minimal effective dose with Escherichia coli [10] was more than 50 mg/kg.

On to `COc1cccc(NC(=O)c2cccc3[nH]cnc23)c1`, for which, in the assay with Escherichia coli [10], the minimal effective dose was more than 50 mg/kg.

Turning to `COc1cccc(Nc2cc(C)nc(C)c2C(C)O)c1` (stereo not drawn), the minimal effective dose in the assay on Escherichia coli [10] is more than 100 mg/kg.

As to `CCCCc1ccc(Nc2cc(C)nc3ccccc23)cc1`, in the assay with Escherichia coli [10], the minimal effective dose was more than 50 mg/kg.

On to `O=C(NC1CCCCC1)c1cccc2[nH]cnc12`, for which, in the assay on Escherichia coli [10], the minimal effective dose was more than 50 mg/kg.

On to `COc1cccc(Nc2cc(C)nc(C)c2/C(C)=N/O)c1`, for which the minimal effective dose in the assay on Escherichia coli [10] is more than 100 mg/kg.

Turning to `COc1cccc(Nc2cc(C)nc3ccc4[nH]ncc4c23)c1`, the minimal effective dose in the assay with Escherichia coli [10] was more than 50 mg/kg.

Regarding `N#Cc1ccc(NC(=O)c2cccc3[nH]cnc23)cc1`, the minimal effective dose in the assay on Escherichia coli [10] was more than 50 mg/kg.

`Cc1cc(NC2CCCCC2)c2c(ccc3[nH]cnc32)n1` came in with an ED100 in the assay with Escherichia coli [4] of 6 mg/kg. Moreover, in the assay on Escherichia coli [10], the minimal effective dose came to 6 mg/kg.
